Data as given in ChEMBL document CHEMBL1146502, “Dimeric flavonol glycoside and galloylated C-glucosylchromones from Kunzea ambigua” (J Nat Prod, 2004).

Experiments:
Assay type in all cases: cell-based
[1] = Cytotoxicity against human Raji cells assessed as cell viability at 500 molar ratio; settings: read-out: Activity
[2] = Cytotoxicity against human Raji cells assessed as cell viability at 1000 molar ratio; settings: read-out: Activity
[3] = Cytotoxicity against human Raji cells assessed as cell viability at 100 molar ratio; settings: read-out: Activity
[4] = Cytotoxicity against human Raji cells assessed as cell viability at 10 molar ratio; settings: read-out: Activity
[5] = test system: Raji; assay: Inhibition of TPA-induced EBV-early antigen activation in human Raji cells assessed as EA activation at 100 molar ratio after 48 hrs relative to TPA; settings: human gammaherpesvirus 4
In short: (§1)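 Raji cells (EBV genome-carrying, virus nonproducer) were grown in RPMI-1640 with 10% FBS. Cells at 1 × 10⁶/mL were held 48 h at 37 °C with 4 mM n-butyric acid, TPA 20 ng (32 pmol)/mL, and test compound in DMSO, dosed as a mol ratio to TPA. EA-positive cells in smears were scored by indirect immunofluorescence, with ≥500 cells counted, in triplicate. Results are given relative to the butyrate+TPA control (100%).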

[6] = test system: Raji; assay: Inhibition of TPA-induced EBV-early antigen activation in human Raji cells assessed as EA activation at 10 molar ratio after 48 hrs relative to TPA; settings: human gammaherpesvirus 4; in short: as §1
[7] = test system: Raji; assay: Inhibition of TPA-induced EBV-early antigen activation in human Raji cells assessed as EA activation at 1000 molar ratio after 48 hrs relative to TPA; settings: human gammaherpesvirus 4; in short: as §1
[8] = test system: Raji; assay: Inhibition of TPA-induced EBV-early antigen activation in human Raji cells assessed as EA activation at 500 molar ratio after 48 hrs relative to TPA; settings: human gammaherpesvirus 4; in short: as §1

Structure (SMILES) | viability at 500 molar ratio [1] [%] | viability at 1000 molar ratio [2] [%] | viability at 100 molar ratio [3] [%] | viability at 10 molar ratio [4] [%] | EBV-EA activation relative to control (%) [5] [%] | EBV-EA activation relative to control (%) [6] [%] | EBV-EA activation relative to control (%) [7] [%] | EBV-EA activation relative to control (%) [8] [%]
CC(C)c1cc(=O)c2c(O)cc(O)c([C@@H]3O[C@H](CO)[C@@H](O)[C@H](O)[C@H]3O)c2o1 | 80 | 70 | 80 | 80 | 72.5 | 100 | 9.1 | 29.6
O=C(O[C@@H]1Cc2c(O)cc(O)cc2O[C@@H]1c1cc(O)c(O)c(O)c1)c1cc(O)c(O)c(O)c1 [EPIGALOCATECHIN GALLATE] | 80 | 70 | 80 | 80 | 68.1 | 87.7 | 6.4 | 34.9
Cc1c(O)c(Cc2c(O)cc3oc(-c4ccc(O)c(O)c4)c(O[C@@H]4O[C@@H](C)[C@H](O)[C@@H](O)[C@H]4O)c(=O)c3c2O)c2oc(-c3ccc(O)c(O)c3)c(O[C@@H]3O[C@@H](C)[C@H](O)[C@@H](O)[C@H]3O)c(=O)c2c1O [KUNZEAGIN A] | 80 | 70 | 80 | 80 | 66.1 | 90.5 | 4.3 | 32.5
CC(C)c1cc(=O)c2c(O)c([C@@H]3O[C@H](CO)[C@@H](O)[C@H](O)[C@H]3O)c(O)cc2o1 | 80 | 70 | 80 | 80 | 65 | 91 | 4.6 | 23.7
CC(C)c1cc(=O)c2c(O)cc(O)c([C@@H]3O[C@H](CO)[C@@H](O)[C@H](O)[C@H]3OC(=O)c3cc(O)c(O)c(O)c3)c2o1 | 80 | 70 | 80 | 80 | 74.7 | 100 | 11.5 | 31.6
CC(C)c1cc(=O)c2c(O)c([C@@H]3O[C@H](CO)[C@@H](O)[C@H](O)[C@H]3OC(=O)c3cc(O)c(O)c(O)c3)c(O)cc2o1 | 80 | 70 | 80 | 80 | 70.4 | 94.8 | 5.9 | 26.8
